ChEMBL document CHEMBL5678814, “Novel Mps1 Kinase Inhibitors with Potent Antitumor Activity” (Mol Cancer Ther, 2016)

Columns and labels:
[1] = In vivo inhibition of Mps1 in NMRI mouse assessed as MTD at => 1 mg/kg,po administered twice daily for 2 days and measured after 3 days relative to control; assay type: functional; details: time 2 day
U2OS = test: Antiproliferative activity against human U2OS cells assessed as cell growth inhibition incubated for 96 hrs by MTS assay; assay type: functional, cell-based
HCT-116 [2] = test: Antiproliferative activity against human TP53 mutant HCT-116 cells assessed as cell growth inhibition incubated for 96 hrs by crystal violet staining; details: HCT-116, 96 h
A549 = test: Antiproliferative activity against human A549 cells assessed as cell growth inhibition incubated for 96 hrs by crystal violet staining; details: A549, 96 h
[3] = Toxicity in human A2780cis cells xenografted female athymic NMRI mouse model assessed as change in body weight at 2.5 mg/kg, po administered twice daily intermittent for 2 days on/5 days off; assay type: organism-based; details: in vivo, 168 h, time 7 day
In short: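 A2780cis cells (2×10^6 in 100% Matrigel) implanted s.c. in athymic mice. Treatment started at ~30 mm2. Oral dosing twice daily, 2 days on/5 days off, with PEG 400/ethanol/Solutol vehicle controls. Dose based on individual body weight. Body weight monitored two to three times weekly as toxicity measure; >20% loss deemed toxic.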

JJN-3 = test: Antiproliferative activity against human JJN-3 cells assessed as cell growth inhibition incubated for 96 hrs by crystal violet staining; details: JJN-3, 96 h
RPMI-2650 = test: Antiproliferative activity against human RPMI-2650 cells assessed as cell growth inhibition incubated for 96 hrs by crystal violet staining; details: RPMI-2650, 96 h
[4] = Antiproliferative activity against human HBL1 cells assessed as cell growth inhibition incubated for 96 hrs by MTS assay; assay type: functional, cell-based; details: HBL1, 96 h
HCT-116 [5] = test: Antiproliferative activity against human TP53 wildtype HCT-116 cells assessed as cell growth inhibition incubated for 96 hrs by crystal violet staining; details: HCT-116, 96 h

## COc1cc(S(C)(=O)=O)ccc1Nc1nc2ccc(-c3ccc(NC(=O)[C@H](C)c4ccc(F)cc4)cc3)cn2n1 [BAY-1161909]
[1]
  MED: >=40%
U2OS
  IC50: 550 nM
HCT-116 [2]
  IC50: 59 nM
A549
  IC50: 130 nM
[3]
  Activity: Non-Toxic
JJN-3
  IC50: 100 nM
RPMI-2650
  IC50: 51 nM
[4]
  IC50: 110 nM
HCT-116 [5]
  IC50: 42 nM
